Activity calls are given as the source filed them. The rule behind the calls is not given here.
Columns and labels:
[1] = target: NAD-dependent protein deacylase sirtuin-5, mitochondrial (Homo sapiens) (UniProt Q9NXA8); assay: Activation of N-terminal his-tagged human SIRT5 (34 to 302 residues) expressed in Escherichia coli at 10 uM using p53-acK381 as substrate in presence of NAD+ by NADH oxidation-coupled enzymatic assay
[2] = target: T1, NAD-dependent protein deacetylase sirtuin-3, mitochondrial (Homo sapiens) (UniProt Q9NTG7); assay: Activation of N-terminal his-tagged human SIRT3 (114 to 380 residues) deacylation activity expressed in Escherichia coli at 10 uM using ACS2-acK642 as substrate in presence of NAD+ by NADH oxidation-coupled enzymatic assay; settings: filed as activator
T1 sequence (whole entry): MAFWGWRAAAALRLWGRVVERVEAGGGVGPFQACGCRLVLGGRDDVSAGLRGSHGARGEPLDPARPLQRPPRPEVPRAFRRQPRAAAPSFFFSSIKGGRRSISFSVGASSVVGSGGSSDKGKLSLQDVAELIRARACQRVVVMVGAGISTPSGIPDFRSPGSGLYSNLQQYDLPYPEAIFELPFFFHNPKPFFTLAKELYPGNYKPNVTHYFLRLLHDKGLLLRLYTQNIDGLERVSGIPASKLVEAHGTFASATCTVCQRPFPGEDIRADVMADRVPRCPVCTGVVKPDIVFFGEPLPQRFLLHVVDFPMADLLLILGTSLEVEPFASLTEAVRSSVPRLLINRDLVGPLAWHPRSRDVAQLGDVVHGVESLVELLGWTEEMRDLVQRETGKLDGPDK
Outline: (§1)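 Coupled PncA/GDH deacylation assay following NADPH oxidation to NADP+. 1.5 μM sirtuin, 50 μM substrate peptide, 100 μM NAD+, compound at 10 μM, 5% final DMSO. Isoform-specific physiological substrates: p53-acK381 (SIRT1), […] (SIRT2), ACS2-acK642 (SIRT3), CPS1-succK537 (SIRT5). Sirtuins expressed in E. coli, Ni-NTA purified, tag cleaved, then size-exclusion chromatography.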

[3] = tested on: MDA-MB-231; assay: Downregulation of MMP9 gene expression in human MDA-MB-231 cells at 50 uM incubated for 48 hrs by qRT-PCR analysis; type: functional, cell-based
Outline: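 MDA-MB-231 cells treated with 50 μM compound for 48 h under normoxia, DMSO vehicle control. qRT-PCR quantified by the 2(−ΔCt) method as fold of control, mean ± SEM. Three independent experiments.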

[4] = tested on: MDA-MB-231; assay: Downregulation of MMP9 gene expression in human MDA-MB-231 cells at 50 uM incubated for 48 hrs under hypoxia condition by qRT-PCR analysis; type: functional, cell-based
Outline: (§2)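 MDA-MB-231 cells pretreated with 200 μM CoCl2 to induce hypoxia, then exposed to 50 μM compound for 48 h with CoCl2 maintained. qRT-PCR by the 2(−ΔCt) method vs DMSO control, mean ± SEM. Four independent experiments.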

[5] = tested on: MDA-MB-231; assay: Downregulation of MMP2 gene expression in human MDA-MB-231 cells at 50 uM incubated for 48 hrs under hypoxia condition by qRT-PCR analysis; type: functional, cell-based; outline: as §2
[6] = target: T1, NAD-dependent protein deacetylase sirtuin-3, mitochondrial (Homo sapiens); assay: Activation of N-terminal his-tagged human SIRT3 (114 to 380 residues) deacylation activity expressed in Escherichia coli at 100 uM using ACS2-acK642 as substrate in presence of NAD+ by NADH oxidation-coupled enzymatic assay; settings: filed as activator
Outline: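 Coupled PncA/GDH deacylation assay following NADPH oxidation to NADP+. 1.5 μM SIRT3 (E. coli-expressed, tag removed) with 50 μM ACS2-acK642 peptide and 100 μM NAD+, compound at 100 μM, 5% final DMSO.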

[7] = tested on: CAL-62; assay: Anticancer activity against human CAL-62 cells assessed as reduction in cell viability at 50 uM incubated for 24 to 48 hrs under hypoxia condition by trypan blue exclusion assay; type: functional, cell-based; settings: time 24-48 hrs, TDE = time-dependent effect
Outline: (§3)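 CAL-62 cells in RPMI 1640 with 10% FBS, treated with 50 μM compound (DMSO) for 24 and 48 h. Hypoxia induced with 200 μM CoCl2, kept in the medium during treatment. Viable cells counted by 0.4% trypan blue staining on a hemocytometer.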

[8] = tested on: MDA-MB-231; assay: Downregulation of SNAIL gene expression in human MDA-MB-231 cells at 50 uM incubated for 48 hrs under hypoxia condition by qRT-PCR analysis; type: functional, cell-based; outline: as §2
[9] = tested on: MDA-MB-231; assay: Downregulation of EPAS-1 expression in human MDA-MB-231 cells at 50 uM incubated for 48 hrs under hypoxia condition by Western blot analysis; type: functional, cell-based
Outline: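 CAL-62 or MDA-MB-231 cells made hypoxic with 200 μM CoCl2 for 24 h, then treated with 50 μM compound for 48 h with CoCl2 retained. Lysates (15 or 50 μg protein) immunoblotted for HIF-1α, EPAS-1 or CA-IX with ACTB, ECL detection. 3-TYP (1 μM) as control.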

[10] = target: T2, NAD-dependent protein deacetylase sirtuin-1 (Homo sapiens) (UniProt Q96EB6); assay: Activation of N-terminal his-tagged human SIRT1 expressed in Escherichia coli at 10 uM using p53-acK381 as substrate in presence of NAD+ by NADH oxidation-coupled enzymatic assay; outline: as §1
T2 sequence (whole entry): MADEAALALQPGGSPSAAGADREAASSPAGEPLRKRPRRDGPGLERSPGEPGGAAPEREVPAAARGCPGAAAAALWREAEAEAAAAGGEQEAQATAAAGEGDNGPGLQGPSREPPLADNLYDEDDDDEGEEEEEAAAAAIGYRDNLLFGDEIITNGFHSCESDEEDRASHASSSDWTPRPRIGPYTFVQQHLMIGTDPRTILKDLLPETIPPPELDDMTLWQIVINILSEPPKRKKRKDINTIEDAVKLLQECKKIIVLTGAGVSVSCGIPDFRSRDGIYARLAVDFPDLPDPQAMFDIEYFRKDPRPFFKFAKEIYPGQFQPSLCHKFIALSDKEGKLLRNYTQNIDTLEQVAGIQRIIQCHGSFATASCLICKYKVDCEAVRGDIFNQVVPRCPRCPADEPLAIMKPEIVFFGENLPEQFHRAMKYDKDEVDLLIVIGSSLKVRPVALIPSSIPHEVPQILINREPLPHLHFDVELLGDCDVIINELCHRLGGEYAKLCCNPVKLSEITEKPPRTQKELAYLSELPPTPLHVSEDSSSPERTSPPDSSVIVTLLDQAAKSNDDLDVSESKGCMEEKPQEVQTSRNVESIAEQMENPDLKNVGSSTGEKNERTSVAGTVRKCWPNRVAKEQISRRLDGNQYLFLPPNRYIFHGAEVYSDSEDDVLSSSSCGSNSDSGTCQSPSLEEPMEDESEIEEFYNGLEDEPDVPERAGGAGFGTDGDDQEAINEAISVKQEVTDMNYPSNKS

[11] = tested on: CAL-62; assay: Anticancer activity against human CAL-62 cells assessed as reduction in cell viability at 50 uM incubated for 24 to 48 hrs under normoxia condition by trypan blue exclusion assay; type: functional, cell-based; settings: time 24-48 hrs, TDE = time-dependent effect; outline: as §3
[12] = tested on: MDA-MB-231; assay: Downregulation of COLLAGEN gene expression in human MDA-MB-231 cells at 50 uM incubated for 48 hrs under hypoxia condition by qRT-PCR analysis; type: functional, cell-based; outline: as §2

Sequence of NAD-dependent protein deacylase sirtuin-5, mitochondrial (Homo sapiens) (Q9NXA8 37-310 limits assumed): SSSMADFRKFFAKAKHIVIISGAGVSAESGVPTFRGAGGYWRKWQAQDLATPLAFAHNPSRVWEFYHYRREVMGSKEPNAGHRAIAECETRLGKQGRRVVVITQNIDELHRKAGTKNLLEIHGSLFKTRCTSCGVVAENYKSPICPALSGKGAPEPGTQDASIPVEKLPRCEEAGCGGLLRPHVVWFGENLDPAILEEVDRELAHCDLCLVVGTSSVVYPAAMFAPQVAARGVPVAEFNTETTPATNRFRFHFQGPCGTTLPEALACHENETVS

Activity [1] | Activity [2] | Activity [6] | Activity [10] | Structure (SMILES) | Activity [3] | Activity [4] | Activity [5] | Activity [7] | Activity [8] | Activity [9] | Activity [11] | Activity [12]
inactive | 149% | 178% | inactive | CCOC(=O)C1=CN(C(=O)c2cc(OC)cc(OC)c2)C=C(C(=O)OCC)C1c1ccccc1 | Active | Active | Active | Tde | Active | Active | Tde | Active
inactive | 158% | 387% | inactive | CCOC(=O)C1=CN(C(=O)c2ccc(OC)c(OC)c2)C=C(C(=O)OCC)C1c1ccccc1 | Active | Active | Active | Tde | Active | Active | Tde | Active
